Assay outcomes (PubChem)
Rows were chosen to be rich in hits. Some 2.2% of all compounds tested hit in one or more screens of this group.
NR2E3 ag-1 = activates human NR2E3 receptor. Q9Y5X4. CHO-S Gal4-NCOR/VP16-NR2E3 two-hybrid, luciferase. inhibition of corepressor binding, % at 3.98 µM. 360,000 compounds, 0.35% hits. AID 602229;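 active means inhibition above the mean of all tested compounds plus 3 SD, cut at about 70% in these data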;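 further: 0% = DMSO with NR2E3 transfected cells and 100% = cells lacking NR2E3 construct; higher means lower luciferase signal from less NR2E3 corepressor binding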
Target sequence (Q9Y5X4 whole entry, looked up, the tested form may be a part): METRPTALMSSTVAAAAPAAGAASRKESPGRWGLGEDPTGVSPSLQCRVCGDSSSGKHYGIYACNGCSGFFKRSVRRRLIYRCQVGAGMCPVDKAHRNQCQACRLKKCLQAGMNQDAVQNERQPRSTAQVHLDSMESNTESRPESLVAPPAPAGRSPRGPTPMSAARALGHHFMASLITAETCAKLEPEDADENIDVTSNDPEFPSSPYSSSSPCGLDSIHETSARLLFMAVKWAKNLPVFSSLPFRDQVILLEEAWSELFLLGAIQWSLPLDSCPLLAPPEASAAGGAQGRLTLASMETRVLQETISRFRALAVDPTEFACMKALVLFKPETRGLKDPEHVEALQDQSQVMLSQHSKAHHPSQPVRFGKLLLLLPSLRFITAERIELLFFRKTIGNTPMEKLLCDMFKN
FGF22 binding = FGF22 (human) thermal shift binding. Q9HCT0. recombinant FGF22 thermal shift, SYPRO orange fluorescence; percent of sucrose octasulfate shift, DMSO zero. activity (Tm shift, normalised), % at 9.99 µM. 340,000 compounds, 1.5% hits. AID 651658;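 active means mean Tm shift, scaled 0 neutral to 100 positive control, at about 1.3% or above, every replicate too, limit read from the data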
Target sequence (Q9HCT0 whole entry, looked up): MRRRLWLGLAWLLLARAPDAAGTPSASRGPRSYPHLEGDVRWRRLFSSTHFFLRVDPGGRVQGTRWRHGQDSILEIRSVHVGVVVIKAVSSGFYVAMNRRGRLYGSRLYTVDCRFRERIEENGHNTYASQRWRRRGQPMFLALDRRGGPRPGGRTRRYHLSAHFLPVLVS
NR2E3 ag-2 = activates human photoreceptor nuclear receptor NR2E3. inhibition of corepressor binding, % at 4.78 µM. 320,000 compounds, 0.12% hits. Q9Y5X4. AID 2300. GST-NR2E3/biotin-RetCOR TR-FRET, 1536-well;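 active means percent inhibition above the cutoff of mean plus 3 SD of all tested compounds, set per screening campaign, cut at about 20% in these data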;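 further: 0% = DMSO wells and 100% = biotin wells as full block of FRET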
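Test system: GST-NR2E3 and biotin-RetCOR proteins | Quantity: 1.35 nM GST-tagged NR2E3 final | Medium: Tris pH 7.5 | Also added: 7 nM biotin-RetCOR | Dosing: Compound at 4.8 µM, single dose | Timing: 5 h at 4 °C | Detection: Time-resolved FRET | Read-out basis: Percent inhibition | Benchmarks: Biotin wells as high control, 0.6% DMSO wells as low control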
miR122 inh = miR-122 inhibition in Huh7 cells; Huh7 miR-122 Renilla luciferase sensor, 48 h; neutral wells = 0, positive control = 100; 340,000 compounds, 0.3% hits; activation (reporter increase), % at 12.5 µM;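 active means mean replicate activation score at least 90 and every replicate individually at or above 90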;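 further: higher luciferase means less miR-122 activity so hits act as miR-122 inhibitors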
697 NFkB inh = inhibitors of the PMA/ionomycin-induced NF-kB reporter in 697 B cells | 330,000 compounds, 0.33% hits | inhibition, % at 4 µM | 697 B-cell NF-kB luciferase reporter, 16 h; in the data active means inhibition above about 35%
Jurkat NFkB inh = inhibitors of the PMA/ionomycin-induced NF-kB reporter in Jurkat cells | 330,000 compounds, 0.53% hits | inhibition, % at 4 µM | PMA/ionomycin-induced NF-kB luciferase reporter, luminescence; in the data active means inhibition above about 50%
Starred values were filed as active, the others as inactive; . = not tested or not shown; [ ] = dose if it differs, or a comment.

SMILES	NR2E3 ag-1	FGF22 binding	NR2E3 ag-2	miR122 inh	697 NFkB inh	Jurkat NFkB inh
CC(=O)NCCC(=O)N1CCCC(CNC(=O)c2ccc(-c3ccccc3)cc2)C1 (configuration not stated)	-13	43*	0	.	3	1
CC(C)NC(=O)Nc1ccc2c(c1)CC(=O)N([C@@H](C)CO)C[C@H](C)[C@@H](CN(C)Cc1ccc3c(c1)OCO3)O2	.	-1	.	9[16.7 µM]	.	.
CCOC(=O)C1=C(N)OC2=C(C(=O)CC(C)(C)C2)C1c1ccc(C)s1 (configuration not stated)	-12	44*	-2	.	-1	3
C=CC[n+]1ccc(/C=C2\C=Cc3cc(C)ccc3N2CC)c2ccccc21	93*	.	.	-1	.	.
N/C(=N\OC(=O)c1ccc(Cl)cc1Cl)c1cccnc1	-155	.	-1	-3	-129	-119
C=CCc1c(C)nc(-c2ccccc2)nc1N/N=C/c1ccncc1	12	43*	-1	.	-10	-13
FC(F)(F)c1cnc(C(c2ccccc2)c2ncn[nH]2)c(Cl)c1 (configuration not stated)	14	43*	3	-5	7	6
OC(c1ccc(F)c(F)c1)c1nc(-c2ccncc2)cs1 (configuration not stated)	28	0	.	-1	.	.
COc1ccc(S(=O)(=O)Nc2ccc3c(c2)C(=O)N([C@H](C)CO)C[C@@H](C)[C@@H](CN(C)C)OCCCC[C@@H](C)O3)cc1	.	0	.	1[16.7 µM]	.	.
COc1ccc(-c2ccc3c(c2)O[C@H](CN(C)Cc2ccccc2C(=O)O)[C@@H](C)CN([C@@H](C)CO)S3(=O)=O)cc1	.	.	.	1[16.7 µM]	.	.
O=C(NCC[C@H]1CC[C@@H](NS(=O)(=O)c2ccc(F)cc2)[C@H](CO)O1)Nc1ccc(F)cc1	.	0	.	.	.	.
COC(=O)Cc1[nH]n(-c2nc3ccccc3s2)c(=O)c1C(C)=Nc1ccc(C)cc1	1	2.5*	1	.	15	45
O=S(=O)(N[C@@H]1CC[C@@H](CCn2cc(-c3cccnc3)nn2)O[C@@H]1CO)c1ccc(Cl)cc1	.	0	.	.	.	.
Clc1ccc2c(c1)-c1ccccc1C1=NCCN12	-25	0	.	.	.	.
NC(N)=NC(N)=Nc1ccc2ccccc2c1	-13	44*	1	-5	-6	11
O=C(COC(=O)C1CC1)Nc1ncc(C(F)(F)F)cc1Cl	-40	44*	-2	.	4	7
O=C(CSc1nc2[nH]ncc2c(=O)[nH]1)Nc1ccc(OC(F)(F)F)cc1	25	14*	4	.	-6	5
Cc1ccc(S(=O)(=O)NCCCCCC(=O)Nc2c(C)n(C)n(-c3ccccc3)c2=O)cc1	4	43*	1	-16	23	2
Cc1ccc(NC(=O)C2CCCN(S(=O)(=O)c3cccnc3)C2)c(C)c1 (configuration not stated)	22	44*	0	-5	1	-1
CCC(=O)N(C)C[C@H]1Oc2cc(C3=CCCCC3)ccc2S(=O)(=O)N([C@H](C)CO)C[C@H]1C	.	.	.	-8[16.7 µM]	.	.
c1ccc(-n2nnnc2-c2cccc3ccccc23)cc1	-13	0	.	116*	.	.
COc1ccc(-c2cnc3c(c2)C(=O)N([C@H](C)CO)C[C@@H](C)[C@H](CN(C)C(=O)Cc2ccccn2)O3)cc1	.	0	.	3[16.7 µM]	.	.
Cc1ccc(C(=O)NCCSc2ccccc2)cc1S(=O)(=O)Nc1ccccc1	11	.	-4	94*	8	-9
O=C(CSc1ncnc2ccccc12)Nc1cccc(S(=O)(=O)N2CCCC2)c1	-9	43*	0	4	1	4
Cc1ccccc1NC(=O)/C=C/c1ccc([N+](=O)[O-])s1	85*	.	0	.	.	.
SMILES	NR2E3 ag-1	FGF22 binding	NR2E3 ag-2	miR122 inh	697 NFkB inh	Jurkat NFkB inh
CN(Cc1ccccc1)C(=O)CCN1C(=O)c2cccc([N+](=O)[O-])c2C1=O	-23	43*	.	.	.	.
COC(=O)[C@H]1[C@H](CO)[C@H]2Cn3c(ccc(-c4ccccc4)c3=O)[C@H]2N1C(=O)C1CC1	.	0	.	-1[16.7 µM]	.	.
O=C(NCCc1ccccc1)C(=O)c1c(-c2ccccc2)cc2ccccn12	-25	.	-3	.	-20	-8
COC(=O)C[C@H]1CC[C@@H]2[C@H](COC[C@H](O)CN2C(=O)Nc2ccccc2OC)O1	.	0	.	1[16.7 µM]	.	.
CCOC(=O)N1CCN(C(=O)CNC(=O)Cn2cnc3ccccc3c2=O)CC1	12	44*	-3	67	-14	-5
Cc1noc(C)c1NC(=O)Nc1ccc2c(c1)C(=O)N([C@@H](C)CO)C[C@@H](C)[C@@H](CN(C)Cc1ccc(C(=O)O)cc1)OCCCC[C@@H](C)O2	.	0	.	16[16.7 µM]	.	.
COc1ccccc1COC(=O)CN1C(=O)NC2(CCCCC2C)C1=O (configuration not stated)	-5	43*	.	-3	-4	2
Cc1cc(NC(=O)Cn2ccsc2=N)c([N+](=O)[O-])cc1C	17	43*	2	.	13	2
O=C(COc1ccccc1C(=O)O)Nc1ccc(SC(F)F)cc1	-2	43*	0	-2	5	-5
C[C@@H]1CN([C@@H](C)CO)C(=O)c2cc(NS(C)(=O)=O)ccc2O[C@H]1CN(C)C(=O)Nc1ccc(C(F)(F)F)cc1	.	0	.	1[16.7 µM]	.	.
O=C(Nc1ccc(S(=O)(=O)NCCc2ccccc2)cc1)c1ccc(Br)o1	22	.	-1	201*	-2	8
O=C1Nc2ccc([N+](=O)[O-])cc2OC1CCN1CCN(Cc2ccc3c(c2)OCO3)CC1 (configuration not stated)	-8	0	-1	153*	5	8
COCC(=O)OCC(=O)N1N=C(c2ccc(Cl)cc2)CC1c1ccco1 (configuration not stated)	-17	44*	4	.	1	14
COCc1cn(CC[C@@H]2CC[C@H](NC(=O)CCN3CCCCC3)[C@@H](CO)O2)nn1	.	0	.	.	.	.
Fc1cccc(Cn2cc(C(=S)N3CCOCC3)c3ccccc32)c1	-1	0	4	176*	9	-7
CCC(C)NC(=O)c1c(N)n(/N=C/c2cccnc2)c2nc3ccccc3nc12 (configuration not stated)	-18	.	0	13	14	7
Cc1ccc(S(=O)(=O)NC(C)CCc2ccccc2)cc1 (configuration not stated)	-20	.	-2	10	13	4
CC(=O)NS(=O)(=O)c1ccc(NC(=S)NC(=O)Cc2ccccc2)cc1	-8	43*	3	9	1	-15
COc1ccc(S(=O)(=O)Nc2ccc3c(c2)CC(=O)N([C@H](C)CO)C[C@@H](C)[C@H](CN(C)C)O3)cc1	.	0	.	6[16.7 µM]	.	.
C[C@@H]1CCCCO[C@@H](CN(C)S(=O)(=O)c2ccc(F)cc2)[C@H](C)CN([C@@H](C)CO)C(=O)c2cc(NS(C)(=O)=O)ccc2O1	.	0	.	5[16.7 µM]	.	.
COc1ccc2nc(NC(=O)CSc3nnnn3C)sc2c1	-59	43*	-3	.	-109	-26
